Experimental data reported in ChEMBL document CHEMBL5236601, “Development and Utility of a PAK1-Selective Degrader” (J Med Chem, 2022).
Active and inactive are the calls of the source. No cut-off for these calls is given here.

How the values were obtained:
Type in all cases: functional, cell-based
OVCAR-3 = assay: Antiproliferative activity against human OVCAR-3 cells assessed as cell viability measured after 72 hrs incubation by MTT assay
Summary of the method: (§1)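 Seeded at 2 x 10^3 cells/well overnight, then exposed to a range of concentrations for 72 hours (the figure legend states 96 hr). Cell viability read by MTT, with medium alone as blank. Triplicate wells, at least three independent experiments. IC50/EC50 from curve fitting, reported as means ± SD (n=3).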

MCF7 [1] = assay: Antiproliferative activity against human MCF7 cells assessed as cell viability measured after 72 hrs incubation by MTT assay; summary of the method: as §1
[2] = (§2) Antiproliferative activity against human OMM-1 cells assessed as cell viability measured after 72 hrs incubation by MTT assay; details: OMM-1, 72 h; summary of the method: as §1
[3] = (§3) Antiproliferative activity against human HeyA8 cells assessed as cell viability measured after 72 hrs incubation by MTT assay; details: HEY A8, 72 h; summary of the method: as §1
MCF7 [4] = assay: Antiproliferative activity against human MCF7 cells assessed as effect on doxycycline-induced PAK1-specific shRNA mediated reduction in PAK1 expression by measuring reduction in cell index after 114 hrs
OMM-1 = assay: as §2; summary of the method: as §1
HEY A8 = assay: as §3; summary of the method: as §1

EC50 (OVCAR-3; OVCAR-3, 72 h) [µM] | EC50 (MCF7 [1]; MCF7, 72 h) [µM] | Compound | EC50 [2] [µM] | EC50 [3] [µM] | Activity (MCF7 [4]) | Activity (OVCAR-3) | Activity (MCF7 [1]) | Activity (OMM-1) | Activity (HEY A8)
8.9 | 11.8 | CC(C)NC(=O)N1CC[C@@H](NC2=Nc3cc(F)ccc3N(CC(F)F)c3ccc(Cl)cc32)C1 | 12 | 33.6 | Active | – | – | – | –
– | – | Nc1cccc2c1CN(C1CCC(=O)NC1=O)C2=O (centres undefined) | – | – | – | inactive | inactive | inactive | inactive
